Legend:
ClpP = assay: In vitro casein degradation assay without AAA+ chaperone; format: biochemical; conditions: FITC-casein 20 μM, 32°C, 3 h
[1] = test system: C. trachomatis serovar L2; assay: Inclusion forming units; format: cell-based, Chlamydia trachomatis; conditions: 50 μg/mL, added 8 h after infection, 24 h
E. coli K12 = assay: Broth microdilution antibacterial assay, E. coli K12; format: cell-based, Escherichia coli; conditions: concentrations up to 256 μg/mL
S. aureus JE2 = assay: Broth microdilution antibacterial assay, S. aureus JE2; format: cell-based, Staphylococcus aureus; conditions: concentrations up to 256 μg/mL
[2] = Metabolic stability in human liver microsomes; format: in vitro ADME; conditions: human liver microsomes with NADPH
[3] = test system: human keratinocyte (HaCaT) cells; assay: Cytotoxicity assay; format: cell-based; conditions: 50 μg/mL, 24 h
D. melanogaster = assay: Toxicity; format: in vivo, Drosophila melanogaster; conditions: 0.25, 0.5, and 1.0 mM
Method in brief: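 Eggs from two different crosses collected for 8 hours in culture flasks on solid agar base (5% w/v) topped with live baker's yeast plus sugar.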

Row | Compound | impact on chlamydiae (infectious progeny, IFU) [1] | bacterial death (E. coli K12) | bacterial death (S. aureus JE2) | other results
1 | CC(C)(C(=O)NCCSc1ccccc1Cl)S(=O)(=O)c1ccccc1 [Compound 16, N-(2-((2-chlorophenyl)thio)ethyl)-2-methyl-2-(phenylsulfonyl)propanamide] | – | – | – | ClpP-dependent casein degradation in the absence of a chaperone (ClpP): little or no degradation
2 | CC(C)(C(=O)NCCOc1ccccc1)S(=O)(=O)c1ccc(C(F)(F)F)cn1 [Compound 25, 2-Methyl-N-(2-Phenoxyethyl)-2-))5-(trifluoromethyl)pyridin-2-yl(sulfonyl(propenamide] | remarkable impact | bacterial death was not observed | bacterial death was not observed | CL(int,H) Mean [2]: 1461.60 mL/(min*kg bodywgt.)
3 | Cc1ccccc1N1CCN(C(=O)C(C)(C)S(=O)(=O)c2ccc(C(F)(F)F)cn2)CC1 [Compound 35, 2-methyl-1-(4-(o-tolyl)piperazin-1-yl)-2-((5-(trifluoromethyl)pyridin-2-yl)sulfonyl)propan-1-one] | remarkable impact | bacterial death was not observed | bacterial death was not observed | –
4 | CC(C)(C(=O)NCCOc1ccccc1Cl)S(=O)(=O)c1ccc(C(F)(F)F)cn1 [Compound 28, N-(2-(2-Chlorophenoxy)ethyl)-2-methyl-2-((5-(trifluoromethyl)pyridin-2-yl)sulfonyl) propanamide] | – | bacterial death was not observed | bacterial death was not observed | –
5 | CC(C)(C(=O)NCCSc1ccc(Cl)cc1)S(=O)(=O)c1ccccc1 [Compound 17, N-(2-((4-Chlorophenyl)thio)ethyl)-2-methyl-2-(phenylsulfonyl)propanamide] | – | – | – | ClpP-dependent casein degradation in the absence of a chaperone (ClpP): little or no degradation
6 | 2-bromoethylamine [Compound 21] | – | bacterial death was not observed | bacterial death was not observed | –
7 | 1-(4-(3,4-dichlorophenyl)piperazin-1-yl)-2-((5-(trifluoromethyl)pyridin-2-yl)sulfonyl) propan-1-one [Compound 37] | remarkable impact | bacterial death was not observed | bacterial death was not observed | CL(int) Mean [2]: 111.96 uL/(min*mg protein); CL(int,H) Mean [2]: 873.80 mL/(min*kg bodywgt.); T1/2 Mean [2]: 6.25 min; toxicity towards HaCaT cells [3]: more tolerated
8 | CC(C)(C(=O)NCCSc1ccc(Cl)cc1)S(=O)(=O)c1ccc(C(F)(F)F)cn1 [Compound 20] | – | – | – | toxicity against D. melanogaster (survival rate) (D. melanogaster): did not show toxicity
9 | CC(C)(C(=O)NCCOc1ccccc1Cl)S(=O)(=O)c1ccccc1 [Compound 26, N-(2-(2-Chlorophenoxy)ethyl)-2-methyl-2-(Phenylsulfonyl)propanamide] | – | – | – | toxicity against D. melanogaster (survival rate) (D. melanogaster): did not show toxicity
10 | Cc1ccc(CN2CCN(C(=O)C(C)(C)S(=O)(=O)c3ccc(C(F)(F)F)cn3)CC2)cc1 [Compound 42, 2-methyl-1-(4-(4-methylbenzyl)piperazin-1-yl)-2-((5-(trifluoromethyl)pyridin-2-yl)sulfonyl) propan-1-one] | – | bacterial death was not observed | bacterial death was not observed | toxicity towards HaCaT cells [3]: more tolerated
11 | CC(C)(C(=O)N1CCN(Cc2cccc(Cl)c2)CC1)S(=O)(=O)c1ccc(C(F)(F)F)cn1 [Compound 41, 2-methyl-1-(4-(3-chlorobenzyl)piperazin-1-yl)-2-((5-(trifluoromethyl)pyridin-2-yl)sulfonyl) propan-1-one] | remarkable impact | – | – | toxicity against D. melanogaster (survival rate) (D. melanogaster): did not show toxicity

Source: article PMC10353488 (Journal of medicinal chemistry, 2020)
